Data set [1] concerns Mus musculus. The data set is described as follows: Toxicity in ip dosed Swiss albino mouse assessed as assessed as decrease in fall of time after 30 mins by rotarod test. The note with it: in vivo, 0.5 h. It is filed as organism-based. (In general: The rotarod test checks motor coordination on a turning rod.)
The subject of data set [2] is Mus musculus. The data set is described as follows: Anticonvulsant activity in Swiss albino mouse assessed as reduction of supramaximal electroshock-induced hind limb tonic extension response at 10 mg/kg, ip administered 30 mins before SME challenge measured after 1 hr. It is filed as functional, Hindlimb. To be noted: route intraperitoneal. Summed up: (§1)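 Swiss albino mice of either sex, 30–35 g, n=6 per group, dosed 10 or 30 mg/kg i.p.; diazepam 5 mg/kg as standard. After 1 h, electroshock 42 mA for 0.2 s via ear electrodes. Readout: duration of hind limb extension phase (sec). Mean ± SEM; one-way ANOVA with Student–Newman–Keuls test.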
For orientation: Protection in the maximal electroshock model is a classic sign of anticonvulsant action.

Data set [3] concerns Mus musculus. The data set is described as follows: Anticonvulsant activity in Swiss albino mouse assessed as inhibition of isoniazide hydrazone-induced seizure at 10 mg/kg, ip administered 30 mins before isoniazide hydrazone challenge measured after 1 hr. It counts as functional. The note with it: route intraperitoneal. Summed up:
(§2)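 Swiss albino mice, 30–35 g, given test drug 10 or 30 mg/kg i.p.; INH 250 mg/kg i.p. injected 30 min later. Animals showing excitement, myoclonic jerks, clonic and maximal seizures grouped, n=6. Readout: reduction of seizure duration (sec). Reference standard diazepam. Mean ± SEM; one-way ANOVA with Student–Newman–Keuls test.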

In data set [4] the test system is Mus musculus. Description: Anticonvulsant activity in Swiss albino mouse assessed as inhibition of isoniazide hydrazone-induced seizure at 30 mg/kg, ip administered 30 mins before isoniazide hydrazone challenge measured after 1 hr. It counts as functional. To be noted: route intraperitoneal. Summed up:
as §2

In data set [5] the test system is Mus musculus. Description: Anticonvulsant activity in Swiss albino mouse assessed as reduction of supramaximal electroshock-induced hind limb tonic extension response at 30 mg/kg, ip administered 30 mins before SME challenge measured after 1 hr. It is filed as functional, Hindlimb. To be noted: route intraperitoneal. An outline of the steps:
as §1

The test system of data set [6] is Mus musculus. The data set is described as follows: Toxicity in ip dosed Swiss albino mouse assessed as decrease in locomotor activity after 30 mins by actophotometer. It is filed as organism-based. To be noted: in vivo, 0.5 h. An outline of the steps: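 Actophotometer test in six mice per group, dosed 10 or 30 mg/kg i.p.; vehicle control 0.2% Tween 80 (0.3 ml/kg); diazepam 5 mg/kg as standard. Scored 30 min after dosing: beam interruptions counted over 10 min after 1 min acclimatization, before versus after treatment. Mean ± SEM.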

SMILES strings stand for the structures.

Take `COc1ccc(C2Nc3ccccc3N=C3C2SC(/C=C/c2ccccc2)N3NC(=O)c2c(C)csc2NC(=O)c2ccccc2)cc1` (stereo not drawn): the Activity entry is recorded as “Non-toxic” in the data set on Mus musculus [1]; 15.328 s in the data set with Mus musculus [2]; 101.83 s in the data set with Mus musculus [3]; 108.5 s in the data set on Mus musculus [4]; 14.907 s with Mus musculus [5]; “Non-toxic” in the data set with Mus musculus [6].

With `Cc1csc(NC(=O)c2ccccc2)c1C(=O)NN1C2=Nc3ccccc3NC(c3ccc(F)cc3)C2SC1/C=C/c1ccccc1` (stereo not drawn), the Activity entry is “Non-toxic” in the data set with Mus musculus [1]; 16.442 s in the data set with Mus musculus [2]; 69.833 s with Mus musculus [3]; 74 s in the data set on Mus musculus [4]; 15.408 s in the data set on Mus musculus [5]; “Non-toxic” in the data set on Mus musculus [6].

Consider `Cc1csc(NC(=O)c2ccccc2)c1C(=O)NN1C2=Nc3ccccc3NC(c3ccc(N(C)C)cc3)C2SC1/C=C/c1ccccc1` (stereo not drawn), for which the Activity entry is listed as “Non-toxic” with Mus musculus [1]; 13.355 s in the data set on Mus musculus [2]; 92.33 s in the data set with Mus musculus [3]; 95.33 s in the data set with Mus musculus [4]; 13 s with Mus musculus [5]; “Non-toxic” with Mus musculus [6].

`CN1C(=O)CN=C(c2ccccc2)c2cc(Cl)ccc21` [DIAZEPAM]: the Activity entry with Mus musculus [1] and with Mus musculus [6] was “Non-toxic” in each case.

Turning to `Cc1csc(NC(=O)c2ccccc2)c1C(=O)NN1C2=Nc3ccccc3NC(c3ccccc3Cl)C2SC1/C=C/c1ccccc1` (stereo not drawn), the Activity result in the data set on Mus musculus [1] is “Non-toxic”; in the data set on Mus musculus [2], 14.54 s; in the data set on Mus musculus [3], 81.833 s; with Mus musculus [4] it was 83.33 s; in the data set with Mus musculus [5], 13.632 s; in the data set with Mus musculus [6] it was “Non-toxic”.

`Cc1csc(NC(=O)c2ccccc2)c1C(=O)NN1C2=Nc3ccccc3NC(c3cccc([N+](=O)[O-])c3)C2SC1/C=C/c1ccccc1` (stereo not drawn): the Activity entry with Mus musculus [1] is “Non-toxic”; in the data set on Mus musculus [2], 15.328 s; with Mus musculus [3], 71.33 s; in the data set with Mus musculus [4], 78.833 s; in the data set on Mus musculus [5], 14.907 s; with Mus musculus [6], “Non-toxic”.

For `Cc1csc(NC(=O)c2ccccc2)c1C(=O)NN1C2=Nc3ccccc3NC(c3ccccc3O)C2SC1/C=C/c1ccccc1` (stereo not drawn), the Activity result with Mus musculus [1] was “Non-toxic”; in the data set on Mus musculus [2], 13.228 s; in the data set with Mus musculus [3], 85.5 s; in the data set on Mus musculus [4] it was 87.667 s; with Mus musculus [5], 14.263 s; in the data set with Mus musculus [6] it was “Non-toxic”.

(Values after ChEMBL document CHEMBL1154852, “Design, synthesis and pharmacological screening of potential anticonvulsant agents using hybrid approach” (Eur J Med Chem, 2010).)
